Rows were chosen to be rich in hits. Some 2.6% of all compounds tested hit in one or more screens of this group.
OX1R antag-1: OX1R (HCRTR1) antagonists, primary screen, fluorescence, CHO/OX1R cells, Fluo-8 calcium, orexin A. Orexin/Hypocretin receptor type 1 (Homo sapiens), O43613. Fluo-8 calcium fluorescence. inhibition, % at 5 µM. hit rate 0.43% among 330,000;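 active means inhibition above its plate's threshold, mean inhibition of all tested compounds on the plate plus 3 SD, cut at about 37% in these data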;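 further: 0% = orexin A challenge wells and 100% = SB-334867-A antagonist wells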
OXTR ag: human OXTR agonists, primary screen, fluorescence, CHO-OTR cells, Fluo-8 calcium; Fluo-8 calcium fluorescence; normalized: DMSO 0%, oxytocin 100%; activation, % at 3 µM; Oxytocin receptor (Homo sapiens), P30559; hit rate 0.32% among 320,000;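 active means activation above the mean of all tested compounds plus 3 SD, cutoff set per screening run, cut at about 20% in these data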;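 further: peak over basal fluorescence ratio from a 100 s FLIPR kinetic read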
Target sequence (P30559 whole entry, looked up): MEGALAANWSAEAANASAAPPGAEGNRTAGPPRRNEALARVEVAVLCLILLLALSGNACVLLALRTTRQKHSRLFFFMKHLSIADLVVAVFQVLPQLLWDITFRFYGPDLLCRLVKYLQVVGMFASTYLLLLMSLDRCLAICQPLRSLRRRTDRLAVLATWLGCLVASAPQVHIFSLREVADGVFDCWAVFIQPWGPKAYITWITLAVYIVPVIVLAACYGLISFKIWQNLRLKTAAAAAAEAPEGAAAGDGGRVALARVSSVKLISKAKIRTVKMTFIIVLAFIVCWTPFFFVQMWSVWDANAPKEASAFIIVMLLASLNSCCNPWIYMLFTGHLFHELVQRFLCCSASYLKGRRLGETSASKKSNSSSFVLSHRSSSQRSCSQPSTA
V1R ag counter: agonists of human V1a receptor, primary screen, counter-screen for OXTR agonist project, fluorescence, CHO-V1R cells; Fluo-8 calcium fluorescence, agonist mode; 0% DMSO, 100% 3 nM vasopressin; activation, % at 3 µM; hit rate 0.25% among 320,000;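 active means activation above the mean activation of all tested compounds plus 3 SD, per screening run, cut at about 20% in these data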;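 further: signal is peak over basal fluorescence ratio across a 100 second FLIPR read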
OXTR potentiator: human OXTR potentiators, primary screen, fluorescence, CHO-OTR cells, Fluo-8 calcium | Oxytocin receptor (Homo sapiens), P30559 | Fluo-8 calcium fluorescence, potentiator mode; 0% = oxytocin EC15, 100% = EC100 | activation, % at 3 µM | hit rate 0.061% among 320,000 | AID 2445, 2010;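 active means activation above that plate's cutoff, the mean activation of tested compounds plus 3 SD, cut at about 6.6% in these data, passing the limit was not always enough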;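 further: 100% uses oxytocin at 75 nM as the full agonist control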
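System: human OTR in CHO cells; Also added: sub-maximal oxytocin, roughly EC15; Timing: compound 6 min at room temperature before oxytocin, 100 s read; Technique: Fluo-8 intracellular calcium fluorescence, ex 470-495, em 515-575 nm; Controls: oxytocin EC15 low and EC100 high; Replication: singlicate.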
CHO parental Ca: ATP-evoked calcium signal inhibitors, parental CHO, primary screen, counter-screen for OX1R antagonist project, cell-based, fluorescence, Fluo-8 calcium dye. parental CHO-K1, ATP-induced calcium, Fluo-8 fluorescence. inhibition, % at 5.6 µM. hit rate 0.63% among 330,000. AID 463079, 2010;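 active means inhibition above that plate's mean sample inhibition plus 3 SD, cut at about 26% in these data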;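 further: 0% = ATP-challenged DMSO wells and 100% = DMSO wells without ATP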
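Assay system – parental CHO cells · Reagent – ATP stimulus · Detection – intracellular calcium via Fluo-8 no-wash fluorescent dye · Evaluation – percent inhibition of ATP-evoked calcium rise, normalized to controls · Controls – ATP wells versus no-ATP DMSO wells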
OX1R antag-2: antagonists of human orexin 1 receptor (OX1R); inhibition, % at 6.6 µM; OX1R-expressing cells, FRET antagonist read-out; hit rate 1.8% among 330,000; in the data active means inhibition mostly above about 38%, no sharp cut-off; inactive means mostly below about 40%;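 further: 0% = agonist challenge alone and 100% = reference antagonist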
OX1R HTRF confirm: OX1R (HCRTR1) antagonists, confirmation, cell-based, HTRF. hit rate 49% among 1,800. OX1R-expressing cells, HTRF antagonist assay. AID 492964, 2010. shares compounds with OX1R antag-2. inhibition, % at 6.6 µM; in the data active means inhibition above about 55%;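 further: CHO cells expressing OX1R stimulated with orexin A at about EC80; 0% = agonist challenge alone and 100% = reference antagonist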
CHO-K1 HTRF cnt: signal inhibition in parental CHO-K1 cells, counter-screen for OX1R antagonist project, cell-based, HTRF. shares compounds with OX1R antag-2. HTRF counterscreen. inhibition, % at 6.6 µM. hit rate 48% among 1,800. AID 493232, 2011; in the data active means inhibition above about 17%;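 further: 0% = agonist challenge with vehicle and 100% = vehicle alone without agonist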
The depositor's hits bear a star; · = no result given.

SMILES	OX1R antag-1	OXTR ag	V1R ag counter	OXTR potentiator	CHO parental Ca	OX1R antag-2	OX1R HTRF confirm	CHO-K1 HTRF cnt
O=C(CN1C(=O)S/C(=C\c2ccccc2)C1=O)NNC(=O)c1ccccc1O	9	1	1	-3	10	42	·	·
O=C(NCc1ccccc1)/C(=C/c1cccc([N+](=O)[O-])c1)NC(=O)c1ccco1	-12	-1	-1	0	-9	11	·	·
COc1ccc(C2CCN(Cc3cccnc3)CC2O)cc1 (stereo not given)	-16	-1	1	-6	-5	96*	16	3
N#Cc1cc([N+](=O)[O-])cnc1N(CCO)CCO	-13	-1	1	-3	-2	82*	34	22*
N=c1c(C(=O)NCc2ccc(F)cc2)cc2c(=O)n3ccccc3nc2n1CCCN1CCOCC1	-2	-1	0	-8	0	82*	65*	35*
CCOC(=O)c1cc2[nH]c3ccccc3c2[n+](-c2ccc([N+](=O)[O-])cc2)c1N	-1	-1	0	-6	-13	138*	57*	69*
COCCCn1c(=N)c(C(N)=S)cc2c(=O)n3cccc(C)c3nc21	-10	-2	-1	-7	-28	82*	39	49*
COc1ccc(NC(=O)c2cc(-c3ccc(OC)c(OC)c3)on2)cc1OC	-17	0	0	-1	-11	14	·	·
CC(=O)Oc1cccc2c1C(=O)c1c(OC(C)=O)cc(C(=O)O)cc1C2=O	-7	0	-1	-19	5	95*	56*	112*
CCOC(=O)c1ccc(-c2c(C(=O)OCC)oc3cc(O)c(CC)cc3c2=O)o1	11	6	6	-21	-9	83*	27	9
Cc1cc(C=C2C(=O)c3ccccc3C2=O)c(C)n1C	10	1	2	-2	-8	92*	38	14
O=C(Nc1ccc2c(c1)OCO2)c1cc2n(n1)C(C(F)(F)F)CC(c1ccccc1)N2 (stereo not given)	-7	0	0	-6	20	12	·	·
O=C(N/N=C/c1ccc([N+](=O)[O-])o1)c1cc(-c2ccc(-c3ccccc3)cc2)nc2ccccc12	3	-1	0	-8	-7	11	·	·
COc1ccccc1C(=O)NCC(=O)N=Nc1c(O)n(C(C)C)c2ccccc12	1	-1	2	-6	-24	93*	76*	5
O=C(c1ccc([N+](=O)[O-])s1)N1CCN(c2ccc(C(F)(F)F)cn2)CC1	6	3	4	-16	17	99*	29	19*
Cc1ccc(/C=C/C(=O)c2ccccc2O)cc1	-20	-3	0	1	-16	16	·	·
COc1ccc(CC(=O)NCc2nnc(SCC(=O)Nc3cccc(F)c3)n2C)cc1	-8	-1	0	-1	-8	92*	17	-12
COC(=O)c1cn(NC(=O)c2ccc(OC)c(OC)c2)c(=O)c2ccccc12	-6	0	0	-6	-10	18	·	·
N=c1c(C(=O)NCc2ccc(F)cc2)cc2c(=O)n3ccccc3nc2n1Cc1cccnc1	-31	-2	-1	-1	-17	35	·	·
O=C(CNC(=O)c1ccco1)OCC(=O)c1ccc(Cl)cc1	-8	-1	0	-6	-3	5	·	·
COc1cccc2oc3ccc(C#Cc4ccccn4)cc3c(=O)c12	4	-2	-1	-7	-17	85*	91*	0
COc1ccccc1C(=O)Nc1sc2c(c1C#N)CCC2	19	1	2	-3	-9	19	·	·
CC(C)NC(=O)N(C)C[C@H]1Oc2c(NC(=O)C3CC3)cccc2C(=O)N([C@H](C)CO)C[C@@H]1C	-3	2	2	-3	6	5	·	·
Cc1cccc(N2CCN(C(=O)COc3ccc4c(C)cc(=O)oc4c3C)CC2)c1C	-24	-3	-1	-10	-13	16	·	·
O=C(O)c1c2c(nc3ccccc13)/C(=C/c1c(F)cccc1F)CCC2	9	0	0	-9	1	113*	45	18*
SMILES	OX1R antag-1	OXTR ag	V1R ag counter	OXTR potentiator	CHO parental Ca	OX1R antag-2	OX1R HTRF confirm	CHO-K1 HTRF cnt
O=C(/C=C/c1ccccc1)C1C(=O)c2ccccc2C1=O	-40	-2	-2	6	-26	26	·	·
COc1ccc(CCn2c(=N)c(C(=O)N3CCN(C)CC3)cc3c(=O)n4ccccc4nc32)cc1	-27	-1	0	-9	-21	105*	38	51*
COc1ccccc1OCCCOc1ccc(/C=C2\SC(=O)NC2=O)cc1OC	-17	3	7	-12	-11	78*	70*	13
Cc1[nH]c2c(C)cccc2c1CCNC(=O)c1ccc2c(c1[N+](=O)[O-])C(=O)c1ccccc1C2=O	5	-1	-1	-19	2	75	·	·
CN(CCCC(=O)NC1CC(C)(C)NC(C)(C)C1)S(=O)(=O)c1ccc([N+](=O)[O-])cc1	-5	0	1	0	-11	79*	45	59*
CC1CCN(C(=O)CN(C)S(=O)(=O)c2cccc3nsnc23)CC1	-24	1	1	-10	-12	83*	30	36*
CC(C)(C)c1ccc(C(=O)NC(=S)Nc2nc3c(s2)CCCC3)cc1	-8	0	1	-9	-5	24	·	·
Cn1c(=O)c2c(nc(NNC(=O)C(F)(F)F)n2C)n(C)c1=O	-7	0	0	-18	0	7	·	·
Cc1csc(Sc2ccc([N+](=O)[O-])cc2C(=O)OCC(=O)NC2CCCC(C)C2C)n1 (stereo not given)	-30	-2	-1	-6	-16	5	·	·
COc1ccc(C2C(C(=O)Nc3ccc(OC)c(OC)c3)c3ccccc3C(=O)N2C)cc1 (stereo not given)	-16	0	0	-5	-3	2	·	·
Nc1sc2c(c1C(=O)NC1CC1)CCCC2	-37	0	1	-3	-14	-1	·	·
COc1ccc2[nH]c3c(NCc4ccco4)ncnc3c2c1	-17	6	4	-8	-10	24	·	·
COCCCNC(=O)CN1C(=O)/C(=C/c2ccccc2C)Sc2ccccc21	-14	0	-1	-12	-11	47	·	·
COc1cccc(CN(CC(=O)NCc2ccccc2)C(=O)c2csnn2)c1	-44	1	-1	-3	-21	12	·	·

Screening data: PubChem, The Scripps Research Institute Molecular Screening Center
